In this series the test system is MS2 coat protein. Briefly: apparent Kd, MS2 coat protein; higher = weaker binding; RNA-MaP array; FMN 200 µM where present. In outline:
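Designs on Illumina sequencing-chip clusters, transcribed by stalled E. coli RNA polymerase, were exposed to SNAP-549-labelled MS2 coat protein in doubling steps from 0.7 or 1.5 nM up to 3 µM, without and then with constant ligand. The buffer held 100 mM Tris-HCl pH 7.5, 80 mM KCl, 4 mM MgCl2, BSA, DTT, yeast tRNA and Tween-20. Apparent Kd values are medians of filtered per-cluster binding-curve fits to green signal normalised to red-channel RNA signal and control-cluster median Fmax.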

The mark [1] stands for this setting: designed as: OFF switch for flavin mononucleotide, no ligand.
Where [2] appears, read: ligand present: flavin mononucleotide, designed as: OFF switch for flavin mononucleotide.
Setting [3] is: designed as: ON switch for flavin mononucleotide, no ligand.
The mark [4] stands for this setting: ligand present: flavin mononucleotide, designed as: ON switch for flavin mononucleotide.

As a reminder, the apparent Kd is the concentration giving half-maximal binding under the conditions of the assay.

On to “ACAAAUGGAGGAUAUACAUGAGGAUCACCCAUGUAUAUCCUACAUAUGUGAUAAAAAUGUAGAAGGCCAUUUGA”, for which the “apparent Kd” value reads like this: under setting [1], 11.6 nM; under setting [2], 10.8 nM.
In the case of “UAAACACCCUCAUGUGCCUGAGGACAUGAGGAUCACCCAUGUAAGGAUAUAGCCAUUAAAUCUAACUAGAAGGUAUAGGACAUC”, the “apparent Kd” value is, setting by setting: under setting [1], 925 nM; under setting [2], 540 nM.
The like results for “UGAUACUAAGAGAAGGUUCAAACUACAUAUUACAUACAUGAGGAUCACCCAUGUUGGUGAAUAAGAAAGGAUAUUUUACUAUAU” were, in that order, 25.7 nM and 21.6 nM.
For the sequence “GUAAAUCAUGUAGGAUAUGCAUGGCGAAGCUACGCAGAAGGACAUGAGGAUCACCCAUGUUAAAGCUACCGAGUUCGGUGGCAA”, the “apparent Kd” value turned out to be 133 nM under setting [1] and 162 nM under setting [2].
For “CACGUCCUCACAGGAUAUGCUGGACUUUGUCCAGCAGAAGGGUGACAUGAGGAUCACCCAUGUAAAAGGACGUGUAUAUUUAAU”, the “apparent Kd” value is, setting by setting: under setting [3], 515 nM; under setting [4], 41.5 nM.
For “AUAGCUCUCUAGAAGGUCCAACCAGUAUUCCAUCAGGUAAAUACGGUAGGGAGGAUAUGGGACAUGAGGAUCACCCAUGUGUAG” the same measures were 42.2 nM and 25.2 nM.
Take “UUAUAAAGUGUGAGGAUAUGCUGGUCGAUAGAUCAGCAGAAGGCACAUGAGGAUCACCCAUGUAAUAUAUUUUU”: the “apparent Kd” value amounted to 48 nM under setting [1] and 239 nM under setting [2].
For “CGGAAACAAGGAUAUACAUGAGGAUCACCCAUGUCGCUAACUGCGCUCUUGUGAUCCGGUAGAAGGUGUGAAUA” the same measures were 29.8 nM and 41 nM.
For “UUUCUGUGAGGAUAUCAGUAGUAAAUAAAUAAAAUUACUACUGAGAAGGCACAUGAGGAUCACCCAUGUUCCUU” the same measures were 12.2 nM and 29.7 nM.
For “GGGCCACAUGAGGAUCACCCAUGUAAGGAUAUGCUAGGGAUGGAAAAAAUUUCGCUAGGCAGAAGGUACUAAAG” the same measures were 32 nM and 55.6 nM.
As for “AAGGUACAUGAGGAUCACCCAUGUGGGUCGGUCGCAGGAUAUCGCCGUUGGCCCUGGCGGCGAGAAGGGUGCCGAA”, the “apparent Kd” value is 375 nM under setting [3] and 61.1 nM under setting [4].
Consider “AACAAUCUAUCUGAGGAUAUCAUGUCAAAGACAUGAGGAUCACCCAUGUACCAGGAAACUGGUUAUGAGAAGGCAGAUAGAUUGA”, for which the “apparent Kd” value under setting [3] stood at 1260 nM and the “apparent Kd” value under setting [4] was 54.8 nM.
“CCAGGCUUCGAGAAGGACAUGAGGAUCACCCAUGUGCGUGUAAAACAGCCAAAAGGCUGCAUCAUGUAGGAUAUCGGAGUCUGC”: the “apparent Kd” value under setting [1] amounted to 275 nM and the “apparent Kd” value under setting [2] came to 95.5 nM.
The like results for “AAAUUGCUAGAGGAUAUCGGAUAGGAUCUAUUACGAGAAGGUUGGACAUGAGGAUCACCCAUGUUCUGUUGGGA” were, in that order, 23.8 nM and 23.5 nM.
As to “GAUUCGCGUGAGAAGGACAUGAGGAUCACCCAUGUAGGAUAUCACGGUCCUUAGAGGAUUUCAAACCGUACUGGGUCAUAGUGU”, the “apparent Kd” value under setting [3] was 15.2 nM and the “apparent Kd” value under setting [4] was determined as 6.7 nM.
Consider “ACUUCUAAGCAGAAGGCAGUCAUAGCAUUCGUCAUGUAGACAUGAGGAUCACCCAUGUAUAGUGCUGAGGAUAUGCUUGGAUAG”, for which the “apparent Kd” value was found to be 11.8 nM under setting [1] and 10.7 nM under setting [2].
With “ACGUGACGUUAGGAUAUUAACUACCUGCCAUCUUAAGAAGGAACGACAUGAGGAUCACCCAUGUGAAUCCGCGA”, the “apparent Kd” value under setting [1] came to 26.7 nM and the “apparent Kd” value under setting [2] came to 27 nM.
The like results for “CAGGUAGACUGAGGAUAUACAAAAGACCUAGUCUAUCUAGGUCAACUCACAUGAGGAUCACCCAUGUAGAAGGCAGUCUGCCUG” were, in that order, 19.3 nM and 70.9 nM.
In the case of “GUGUUGGUAGGAUAUCCACCGACAAACAUGAGGAUCACCCAUGUGACGCUCCCUUGUCUUGGAGAAGGGCCGGCAU”, the “apparent Kd” value under setting [1] was determined as 50.4 nM and the “apparent Kd” value under setting [2] turned out to be 49.1 nM.
The like results for “GUGUACGGAGGAUAUAUAUGGGCAGGCUGACCUGCAGCUUCACAUGAGGAUCACCCAUGUAGAAGGCUGUACAC” were, in that order, 41.9 nM and 224 nM.

Values taken from the EternaBench riboswitch data.
